Many of the other results were omitted from the sample, so hits are more common in it than they were.
GASC1 inh – blocks human GASC-1 (KDM4C) demethylase activity. GST-KDM4C 2-372, H3K9me3 peptide, LANCE TR-FRET. inhibition, % at 12.5 µM. actives 0.15% (n = 96,000). AID 720574;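 active = mean replicate inhibition above about 25%, with at least 55% of replicates also reaching it, limit read from the data, passing the limit was not always enough; inconclusive = only one of those two conditions met; inactive = neither condition met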
Target sequence (Q9H3R0 2-372 limits assumed): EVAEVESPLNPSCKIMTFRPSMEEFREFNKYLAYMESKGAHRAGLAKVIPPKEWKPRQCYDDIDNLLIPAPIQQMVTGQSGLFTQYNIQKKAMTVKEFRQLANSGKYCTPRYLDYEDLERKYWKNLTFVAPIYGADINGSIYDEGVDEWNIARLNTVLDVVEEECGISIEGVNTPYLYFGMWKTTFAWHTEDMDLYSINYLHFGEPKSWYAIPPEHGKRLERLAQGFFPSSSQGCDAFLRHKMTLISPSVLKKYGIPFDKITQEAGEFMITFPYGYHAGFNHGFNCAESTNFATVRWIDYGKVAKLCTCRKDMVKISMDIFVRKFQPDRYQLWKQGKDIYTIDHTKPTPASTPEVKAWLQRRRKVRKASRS
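Test system – GST-tagged GASC-1 (JMJD2C) catalytic fragment, aa 2-372 · Medium – HEPES buffer, pH 7.5, plus ascorbate · Reagent – H3K9me3 peptide with Fe(II)/2OG · Compound – one test concentration per compound · Timing – 30 min reaction, 60 min detection, RT · Technique – TR-FRET with Eu antibody and ULight streptavidin, EDTA stop · Read-out basis – inhibition from TR-FRET ratio decrease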
T cruzi growth-1 – inhibitors of T. cruzi proliferation. T. cruzi beta-gal in NIH3T3, GalScreen luminescence, 90 h. inhibition, % at 8.34 µM. actives 5.9% (n = 77,000). AID 624255;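 active = mean inhibition above about 93%, with at least 55% of replicates each passing it, limit read from the data, passing the limit was not always enough; inconclusive = only one of those two conditions holds; inactive = neither condition holds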
IDH1 mut inh – inhibitors of human IDH1 R132H; O75874; IDH1 R132H reductase, diaphorase/resazurin fluorescence, 60 min; inhibition, % at 10 µM; actives 0.18% (n = 70,000); AID 624101; in the data active = inhibition above about 34%; inconclusive = no clear call, values can overlap the other calls; inactive = below about 11%;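 note: 0% = DMSO and 100% = no enzyme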
T cruzi growth-2 – blocks T. cruzi growth in NIH3T3 host cells; shares compounds with T cruzi growth-1; inhibition, % at 8.35 µM; T. cruzi beta-gal in NIH3T3, GalScreen luminescence, 90 h; actives 72% (n = 5,600);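 active = mean replicate inhibition above about 95% and at least 55% of replicates individually reaching it, limit read from the data; inconclusive = only one of the two criteria is met; inactive = neither criterion is met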
T cruzi growth-3 – inhibitors of T. cruzi proliferation | shares compounds with T cruzi growth-1 | T. cruzi beta-gal in NIH3T3, GalScreen luminescence, 90 h | inhibition, % at 2.09 µM | actives 21% (n = 5,600) | AID 651740;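 active = mean inhibition above about 95%, with at least 55% of replicates also reaching it, limit read from the data; inconclusive = meets just one of the two conditions; inactive = meets neither condition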;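 note: plate controls were neutral control median for no effect and positive control median for full effect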
3T3 cytotox – kills mouse NIH/3T3 fibroblasts. shares compounds with T cruzi growth-1. NIH/3T3 viability, CellTiter-Glo ATP luminescence, 90 h. cytotoxicity (signal decrease), % at 8.35 µM. actives 14% (n = 5,600). AID 651742;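 active = mean signal decrease across replicates above about 35% based on untreated-well scatter, with enough replicates individually passing, limit read from the data; inconclusive = no rule stated though some were filed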;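 note: 0% = median of neutral control wells and 100% = median of positive control wells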
3T3 cytotox 2 – cytotoxicity in mouse NIH/3T3 fibroblasts | shares compounds with T cruzi growth-1 | NIH/3T3 viability, CellTiter-Glo ATP luminescence, 90 h | inhibition, % at 24.9 µM | actives 56% (n = 5,600);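 active = mean loss of cell viability signal at or above a set limit, and enough replicates individually reaching it; inconclusive = meets only the mean limit or only the replicate share; inactive = meets neither condition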;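 note: 0% = median of neutral control wells and 100% = median of positive control wells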
Numbers without * were called inactive; ? = inconclusive; · = no result shown.

SMILES	GASC1 inh	T cruzi growth-1	IDH1 mut inh	T cruzi growth-2	T cruzi growth-3	3T3 cytotox	3T3 cytotox 2
C[C@H](CO)N1C[C@H](C)[C@@H](CN(C)C(=O)NC2CCCCC2)Oc2ccc(NC(=O)CCN3CCOCC3)cc2CC1=O	0	2	3	·	·	·	·
C[C@H](O)C#Cc1ccc2c(c1)O[C@H](CN(C)Cc1ccc(-c3ccccc3)cc1)[C@H](C)CN([C@@H](C)CO)S2(=O)=O	-1	109*	·	99*	101*	47*	104*
C[C@H](CO)N1C[C@H](C)[C@H](CN(C)C(=O)Nc2ccc(C(F)(F)F)cc2)OCCCC[C@H](C)Oc2ccc(NC(=O)Nc3ccc(C(F)(F)F)cc3)cc2C1=O	-1	126*	·	102*	117*	7	13
C[C@H]1CN([C@@H](C)CO)C(=O)c2cccc(NC(=O)CCCCCC(=O)Nc3ccccc3N)c2O[C@@H]1CN(C)S(=O)(=O)c1ccccc1	-1	·	·	·	·	·	·
Cc1ccc(NC(=O)C(C)Sc2nnc(-c3ccc([N+](=O)[O-])cc3)n2-c2ccccc2)cc1 (stereo unspecified)	·	·	0	·	·	·	·
COc1ccc(-c2ccc([C@H]3[C@@H](C#N)N(C(=O)NC4CCCCC4)[C@H]3CO)cc2)cc1	-3	102*	·	97*	35	34	35*
CN(C)CC#Cc1ccc([C@H]2[C@@H](CO)N3CCCCN(C(=O)CN(C)C)C[C@@H]23)cc1	3	-5	·	·	·	·	·
O=C(COc1ccc(S(=O)(=O)N2CCCC2)cc1Cl)Nc1ccc2c(c1)OCCO2	·	·	0	·	·	·	·
O=C(C[C@H]1CC[C@@H]2[C@H](COC[C@@H](O)CN2Cc2ccc(Oc3ccccc3)cc2)O1)Nc1nccs1	3	73	·	·	·	·	·
O=C(Nc1ccccc1F)N1CCCCN2[C@H](CO)[C@@H](c3ccc(C4=CCCC4)cc3)[C@@H]2C1	2	79	·	·	·	·	·
CN(C(=O)c1ccn[nH]1)C1CC(C)(C)N(C)C(C)(C)C1	·	·	1	·	·	·	·
COc1cc(S(=O)(=O)NC2CC(C)(C)NC(C)(C)C2)c(OC)cc1Br	·	·	0	·	·	·	·
COc1ccc(-c2ccc([C@@H]3[C@@H](C#N)N(C(=O)CN(C)C)[C@@H]3CO)cc2)cc1	-3	108*	0	77	3	28	22
C[C@@H]1CCCCO[C@@H](CN(C)CC2CCCCC2)[C@H](C)CN([C@H](C)CO)C(=O)c2cc(NC(=O)Nc3ccc(C(F)(F)F)cc3)ccc2O1	-2	?	-1	106*	116*	118*	105*
O=C(O)CC(Cc1ccccc1)C(=O)Nc1ccc(Cl)c(Cl)c1 (stereo unspecified)	·	·	0	·	·	·	·
Cc1ccc(Nc2nc(N)nc(CN3CCN(C(c4ccccc4)c4ccccc4)CC3)n2)cc1	·	·	0	·	·	·	·
Cc1ccc(NC(=O)CN(c2c(C)cccc2C)S(C)(=O)=O)cc1C	·	·	0	·	·	·	·
C[C@H]1CCCCO[C@H](CN(C)Cc2ccc(Cl)c(Cl)c2)[C@@H](C)CN([C@@H](C)CO)C(=O)c2cc(NC(=O)Nc3cccc4ccccc34)ccc2O1	-1	?	1	112*	111*	2	6
COc1ccc(CN(C)C[C@H]2OCCCC[C@@H](C)Oc3ccc(NS(=O)(=O)c4ccc(F)cc4)cc3C(=O)N([C@H](C)CO)C[C@@H]2C)cc1	1	3	2	·	·	·	·
C[C@H]1CN([C@@H](C)CO)C(=O)Cc2cc(NS(=O)(=O)c3ccc(F)cc3)ccc2O[C@H]1CN(C)CC1CC1	-1	·	0	·	·	·	·

Source: PubChem
